Test results: ChEMBL document CHEMBL1122952, “Thromboxane synthetase inhibitors (TXSI). Design, synthesis, and evaluation of a novel series of omega-pyridylalkenoic acids” (J Med Chem, 1985)

What was measured:
Assay type in all cases: functional
[1] = tested on: Rattus norvegicus; assay: Ex vivo percent inhibition against serum TXB2 production after 24 hr r at dose 1 mg/kg by oral administration in rat
Summary of the method: (§1)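 Male Sprague–Dawley rats, 7–8 weeks old, dosed orally. Controls got vehicle alone (2 mL/kg water with a little gum arabic). At 24 h, 1 mL blood was drawn from the abdominal aorta under pentobarbital anesthesia (50 mg/kg ip) and clotted 90 min at 25 °C. Serum TXB2 was measured by radioimmunoassay. % inhibition = [1 − (B/A)] × 100 versus untreated rats.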

[2] = tested on: Rattus norvegicus; assay: Ex vivo percent inhibition against serum TXB2 production after 2 hr at dose 10 mg/kg by oral administration in rat
[3] = tested on: Rattus norvegicus; assay: Ex vivo percent inhibition against serum TXB2 production after 24 hr r at dose 10 mg/kg by oral administration in rat; summary of the method: as §1

In the case of `O=C(O)CCCCCC/C=C(\c1ccccc1)c1cccnc1`, the inhibition in vivo at 1 mg/kg [1] is reported as 17%.
Work on `COC(=O)CCCC/C=C(\c1ccccc1)c1cccnc1` yielded an inhibition in vivo at 10 mg/kg [2] of 92%.
`O=C(O)CCCCCCCC/C=C(\c1ccccc1)c1cccnc1` gave an inhibition in vivo at 1 mg/kg [1] of 10% and an inhibition in vivo at 10 mg/kg [2] of 92%.
For `CC(C)(CCC/C=C(\c1ccccc1)c1cccnc1)C(=O)O`, the inhibition in vivo at 1 mg/kg [1] was 14%.
For `CC(C)CSC(CCC/C=C(\c1ccccc1)c1cccnc1)C(=O)O` (stereo unspecified), the inhibition in vivo at 1 mg/kg [1] was 8%.
In the case of `OCCCCC/C=C(\c1ccccc1)c1cccnc1`, the inhibition in vivo at 10 mg/kg [2] is reported as 92%.
With `CC(C)(CCC/C=C(/c1cccnc1)c1cccs1)C(=O)O` the inhibition in vivo at 1 mg/kg [1] was 17%.
`O=C(O)CCCC/C=C(\c1ccccc1)c1cccnc1` [(E)-ISBOGREL] showed an inhibition in vivo at 1 mg/kg [1] of 53% and an inhibition in vivo at 10 mg/kg [3] of 90%.
Compound `CC(C)(O)C(CCC/C=C(\c1ccccc1)c1cccnc1)C(=O)O` (stereo unspecified) has an inhibition in vivo at 1 mg/kg [1] of 37%.
Work on `O=C(O)CCCCC/C=C(\c1ccccc1)c1cccnc1` yielded an inhibition in vivo at 1 mg/kg [1] of 24%.
`CCOC(=O)CCCC/C=C(\c1ccccc1)c1cccnc1` gave an inhibition in vivo at 1 mg/kg [1] of 35% and an inhibition in vivo at 10 mg/kg [2] of 90%.
Work on `O=C(O)CCCC/C=C(\c1ccccc1)c1ccc[n+]([O-])c1` yielded an inhibition in vivo at 10 mg/kg [2] of 85%.
`NC(=O)CCCC/C=C(\c1ccccc1)c1cccnc1` gave an inhibition in vivo at 10 mg/kg [2] of 93%.
